Data reported in ChEMBL document CHEMBL1121652, “Allylprodine analogues as receptor probes. Evidence that phenolic and nonphenolic ligands interact with different subsites on identical opioid receptors” (J Med Chem, 1981).
Activity calls are given as the source filed them.

Assays:
Mus musculus [1] = species: Mus musculus; experiment: Narcotic antagonistic potency evaluated by morphine-induced Straub tail phenomenon in mice; format: functional, organism-based; conditions: read-out: pA2 (converted)
Cavia porcellus [2] = species: Cavia porcellus; experiment: Relative agonist molar potency on the electrically stimulated guinea pig myenteric plexus longitudinal muscle preparation at 10e-6; Inactive; format: functional; conditions: Muscle tissue
In short: (§1)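 Electrically stimulated guinea pig ileum myenteric plexus–longitudinal muscle, measuring inhibition of twitch. Compounds active at 10⁻⁷ M or below were run in at least three independent preparations. Reversibility was checked with naloxone 2 × 10⁻⁶ M in the bath.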

Mus musculus [3] = experiment: Compound was evaluated for antagonist activity only at subagonistic dose levels in mice by mouse hotplate procedure; Inactive at 100 uM/kg; format: functional, organism-based
Mus musculus [4] = experiment: Compound was tested for narcotic agonist activity in mice by mouse hotplate procedure; Inactive at 100 uM/kg; format: functional, organism-based
In short: (§2)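 Male white Swiss-Webster mice, 25–35 g, at least five per dose. Baseline taken as three reaction times 15 min apart. Drug given s.c. in physiological saline. Hot plate read 10, 15 or 30 min after dosing, depending on compound class. Analgesia means postinjection time over double the control, with a 30 s cutoff. ED50 by probit analysis on free-base molar dose.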

Mus musculus [5] = experiment: Compound was tested for narcotic agonist activity in mice by mouse hotplate procedure; Inactive at 55 uM/kg; format: functional, organism-based; in short: as §2
Mus musculus [6] = experiment: Compound was evaluated for antagonist activity only at subagonistic dose levels in mice by mouse hotplate procedure; Inactive at 30 umol/kg; format: functional, organism-based
Mus musculus [7] = experiment: Compound was evaluated for antagonist activity only at subagonistic dose levels in mice by mouse hotplate procedure; Inactive at 115 uM/kg; format: functional, organism-based
Mus musculus [8] = experiment: Compound was tested for narcotic agonist activity in mice by mouse hotplate procedure; Inactive at 115 uM/kg; format: functional, organism-based; in short: as §2
Mus musculus [9] = experiment: Compound was evaluated for antagonist activity only at subagonistic dose levels in mice by mouse hotplate procedure; Inactive at 26 uM/kg; format: functional, organism-based
Cavia porcellus [10] = species: Cavia porcellus; experiment: Relative agonist molar potency on the electrically stimulated guinea pig myenteric plexus longitudinal muscle preparation; format: functional, Muscle tissue; in short: as §1
Mus musculus [11] = species: Mus musculus; experiment: Compound was tested for narcotic agonist activity in mice by mouse hotplate procedure; format: functional; in short: as §2
Mus musculus [12] = species: Mus musculus; experiment: Compound was evaluated for antagonist activity only at subagonistic dose levels by mouse hotplate procedure; format: functional
Mus musculus [13] = species: Mus musculus; experiment: Narcotic antagonistic potency evaluated in morphine-induced Straub tail phenomenon in mice; format: functional, organism-based; conditions: read-out: pA2 (converted)
Mus musculus [14] = experiment: Compound was tested for narcotic agonist activity in mice by mouse hotplate procedure; Inactive at 110 uM/kg; format: functional, organism-based; in short: as §2
Mus musculus [15] = species: Mus musculus; experiment: Compound was evaluated for antagonist activity only at subagonistic dose levels in mice by mouse hotplate procedure; format: functional
Mus musculus [16] = experiment: Compound was evaluated for antagonist activity only at subagonistic dose levels in mice by mouse hotplate procedure; Inactive at 15 umol/kg; format: functional, organism-based
Mus musculus [17] = experiment: Compound was tested for narcotic agonist activity in mice by mouse hotplate procedure; Inactive at 60 uM/kg; format: functional, organism-based; in short: as §2
Mus musculus [18] = experiment: Compound was evaluated for antagonist activity only at subagonistic dose levels in mice by mouse hotplate procedure; Inactive at 60 uM/kg; format: functional, organism-based
Mus musculus [19] = experiment: Compound was tested for narcotic agonist activity in mice by mouse hotplate procedure; Inactive at 120 uM/kg; format: functional, organism-based; in short: as §2
Mus musculus [20] = experiment: Compound was evaluated for antagonist activity only at subagonistic dose of 120 uM/kg levels in mice by mouse hotplate procedure; format: functional
Mus musculus [21] = species: Mus musculus; experiment: Compound was tested for narcotic agonist activity (effective dose) by mouse hotplate procedure
Mus musculus [22] = experiment: Compound was evaluated for antagonist activity only at subagonistic dose levels in mice by mouse hotplate procedure; Inactive at 17 uM/kg; format: functional, organism-based

CCC[C@H]1CN(C)CC[C@@]1(OC(=O)CC)c1cccc(O)c1
Kb (Mus musculus [1]): ≥ 1 µM | Potency (Cavia porcellus [2]): inactive | AD50 (Mus musculus [3]): inactive | ED50 (Mus musculus [4]): inactive

C=CC[C@H]1CN(CC=C)CC[C@@]1(OC(=O)CC)c1cccc(O)c1
ED50 (Mus musculus [5]): inactive | Kb (Mus musculus [1]): ≥ 1 µM | Potency (Cavia porcellus [2]): inactive | AD50 (Mus musculus [6]): inactive

C=CC[C@H]1CN(C)CC[C@@]1(OC(=O)CC)c1cccc(OC)c1
AD50 (Mus musculus [7]): inactive | ED50 (Mus musculus [8]): inactive | Kb (Mus musculus [1]): ≥ 1 µM | Potency (Cavia porcellus [2]): inactive

C=CC[C@@H]1CN(CC=C)CC[C@@]1(OC(=O)CC)c1cccc(OC)c1
AD50 (Mus musculus [9]): inactive | Potency (Cavia porcellus [10]): 0.033 | Kb (Mus musculus [1]): ≥ 1 µM | Inhibition (Mus musculus [11]): 17%

O=C1CC[C@@]2(O)[C@H]3Cc4ccc(O)c5c4[C@@]2(CCN3CC2CC2)[C@H]1O5 [NALTREXONE]
AD50 (Mus musculus [12]): 0.031 µM/kg | Kb (Mus musculus [13]): > 1 µM

CCC[C@@H]1CN(C)CC[C@@]1(OC(=O)CC)c1cccc(O)c1
Kb (Mus musculus [1]): ≥ 1 µM | Potency (Cavia porcellus [2]): inactive | AD50 (Mus musculus [3]): inactive | ED50 (Mus musculus [4]): inactive

C=CC[C@@H]1CN(C)CC[C@@]1(OC(=O)CC)c1ccccc1
Potency (Cavia porcellus [10]): 4.51 | Kb (Mus musculus [1]): ≥ 1 µM | ED50 (Mus musculus [11]): 0.54 µmol/kg

C=CC[C@@H]1CN(CC=C)CC[C@@]1(OC(=O)CC)c1cccc(O)c1
ED50 (Mus musculus [14]): inactive | Kb (Mus musculus [1]): ≥ 1 µM | Potency (Cavia porcellus [2]): inactive | AD50 (Mus musculus [15]): 74.13 µM/kg

C=CC[C@@H]1CN(C)CC[C@@]1(OC(=O)CC)c1cccc(OC)c1
AD50 (Mus musculus [16]): inactive | Potency (Cavia porcellus [10]): 0.12 | Kb (Mus musculus [1]): ≥ 1 µM | ED50 (Mus musculus [11]): 34.7 µmol/kg

C=CC[C@H]1CN(C)CC[C@@]1(OC(=O)CC)c1cccc(O)c1
ED50 (Mus musculus [17]): inactive | Kb (Mus musculus [1]): ≥ 1 µM | AD50 (Mus musculus [18]): inactive | Potency (Cavia porcellus [2]): inactive

C=CC[C@@H]1CN(C)CC[C@@]1(OC(=O)CC)c1cccc(O)c1
ED50 (Mus musculus [19]): inactive | AD50 (Mus musculus [20]): 12% | Kb (Mus musculus [1]): ≥ 1 µM | Potency (Cavia porcellus [2]): inactive

CN1CC[C@]23c4c5ccc(O)c4O[C@H]2[C@@H](O)C=C[C@H]3[C@H]1C5 [MORPHINE]
ED50 (Mus musculus [21]): 12.4 µmol/kg

CCC(=O)OC1(c2cccc(O)c2)CCN(C)CC1
Potency (Cavia porcellus [10]): 0.011 | Kb (Mus musculus [1]): ≥ 1 µM | AD50 (Mus musculus [22]): inactive | ED50 (Mus musculus [11]): 110 µmol/kg

C=CCN1CC[C@]23c4c5ccc(O)c4O[C@H]2C(=O)CC[C@@]3(O)[C@H]1C5 [NALOXONE]
Kb (Mus musculus [13]): 0.00295 µM
